The source made the active and inactive calls.
Columns and labels:
Plasmodium berghei [1] = experiment: Antimalarial activity against Plasmodium berghei infected in mouse assessed as increase in mean survival time at 40 mg/kg measured after 60 days post infection relative to control; assay type: functional
How it was run: (§1)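 Tested at Walter Reed Army Institute of Research (communicated data) in mice infected with P. berghei. Five mice per test. Read-out is the increase in mean survival time (ΔMST, days) over the control group. Activity is defined as ΔMST above 6.1 days. Cure (C) is scored when at least one of the five mice survives to 60 days postinfection.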

Plasmodium berghei [2] = experiment: Antimalarial activity against Plasmodium berghei infected in mouse assessed as increase in mean survival time at 80 mg/kg measured after 60 days post infection relative to control; assay type: functional; how it was run: as §1
Plasmodium berghei [3] = experiment: Antimalarial activity against Plasmodium berghei infected in mouse assessed as increase in mean survival time at 160 mg/kg measured after 60 days post infection relative to control; assay type: functional; how it was run: as §1
Plasmodium berghei [4] = experiment: Antimalarial activity against Plasmodium berghei infected in mouse assessed as increase in mean survival time at 320 mg/kg measured after 60 days post infection relative to control; assay type: functional; how it was run: as §1
Plasmodium berghei [5] = experiment: Antimalarial activity against Plasmodium berghei infected in mouse assessed as increase in mean survival time at 640 mg/kg measured after 60 days post infection relative to control; assay type: functional; how it was run: as §1
Calf thymus DNA [6] = experiment: Binding affinity to sonicated calf thymus DNA at 10^-3 M by spectroscopy; assay type: nucleic-acid assay; details: Bos taurus
How it was run: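 Difference spectra: sonicated calf thymus DNA (2.3×10^-3 M) and drug (3.5×10^-4 M) in standard pH 7.0 phosphate/EDTA buffer were loaded in separate compartments of 10-mm tandem cells to set a baseline. Equal volumes were then mixed and read against the separated solutions.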

Calf thymus DNA [7] = experiment: Binding affinity to sonicated calf thymus DNA by viscometric titrations; assay type: nucleic-acid assay; details: Bos taurus
How it was run: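 Sonicated calf thymus DNA (1.0-3.0 mL) titrated with small aliquots of concentrated drug stock in a semimicro Ubbelohde dilution viscometer at 25 °C, in standard buffer. Volume change stayed at or below 3%, and DNA dilution was corrected. Reduced specific viscosity ratio plotted against drug/nucleotide molar ratio.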

Calf thymus DNA [8] = experiment: Binding affinity to calf thymus DNA assessed as melting temperature at 10^-4 M by thermal denaturation assay; assay type: nucleic-acid assay; details: Bos taurus
How it was run: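 Calf thymus DNA dissolved in standard buffer (3.8×10^-3 M NaH2PO4, 5×10^-4 M EDTA, pH 7.0, ionic strength 0.0095) and dialyzed against it. Thermal denaturation: DNA at 10^-4 M (nucleotide equivalents), drug at 10^-4 M. Absorbance recorded as a function of temperature in stoppered 1.0-cm quartz cuvettes, with a thermistor in the cell block.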

Escherichia coli [9] = experiment: Binding affinity to closed circular superhelical Escherichia coli ColE1 DNA by viscometric titrations
Calf thymus DNA [10] = experiment: Binding affinity to calf thymus DNA assessed as melting temperature at 10^-5 M by thermal denaturation assay; assay type: nucleic-acid assay; details: Bos taurus
How it was run: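 Thermal melting of dialyzed calf thymus DNA (10^-4 M nucleotide) with drug at 10^-5 M, in standard phosphate/EDTA buffer at pH 7.0. Absorbance followed against temperature in 1.0-cm stoppered quartz cuvettes, with temperature monitored by a cell-block thermistor.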

Escherichia coli [11] = experiment: Inhibition of Escherichia coli RNA polymerase assessed as reduction in RNA transcription at compound/DNA molar ratio of 1
Plasmodium berghei [12] = experiment: Antimalarial activity against Plasmodium berghei infected in mouse assessed as increase in mean survival time at 80 to 640 mg/kg measured after 60 days post infection relative to control; assay type: functional, organism-based

Row | Structure (SMILES) | Activity (Calf thymus DNA [7]) | Activity (Escherichia coli [9]) | Activity (Calf thymus DNA [6]) | Tm (Calf thymus DNA [8]) | further results
1 | NC(=O)c1cc(C(O)C2CCCCN2)c2cccc(C(F)(F)F)c2n1 (configuration not stated) | Active | inactive | Active | 64.9 °C | fold change (FC) (Plasmodium berghei [1]): 0.3; fold change (FC) (Plasmodium berghei [2]): 0.3; fold change (FC) (Plasmodium berghei [3]): 0.5; fold change (FC) (Plasmodium berghei [4]): 0.7; fold change (FC) (Plasmodium berghei [5]): 7.9
2 | OC(c1cc(C(F)(F)F)nc2c(F)cccc12)C1CCCCN1 (configuration not stated) | inactive | inactive | Active | 61.5 °C | fold change (FC) (Plasmodium berghei [2]): 4.1; fold change (FC) (Plasmodium berghei [4]): 7.1
3 | CCN(CC)CCCC(C)Nc1c2ccc(Cl)cc2nc2ccc(OC)cc12 (configuration not stated) | Active | Active |  |  | Tm (Calf thymus DNA [10]): 88 °C
4 | COc1cccc2c1C(=O)c1c(O)c3c(c(O)c1C2=O)C[C@@](O)(C(C)=O)C[C@@H]3O[C@H]1C[C@H](N)[C@H](O)[C@H](C)O1 |  |  |  |  | Activity (Escherichia coli [11]): Active

Continued, in another order:

Row | Activity (Calf thymus DNA [7]) | Activity (Escherichia coli [9]) | Structure (SMILES) | Activity (Calf thymus DNA [6]) | Tm (Calf thymus DNA [8]) | further results
5 | Active |  | C=C[C@H]1CN2CC[C@H]1C[C@H]2[C@H](O)c1ccnc2ccc(OC)cc12 | Active | 66.3 °C | 
6 |  | inactive | NCCCCN |  |  | 
7 | Active | inactive | CCN(CC)CCCC(C)Nc1ccnc2cc(Cl)ccc12 (configuration not stated) |  |  | Tm (Calf thymus DNA [10]): 75 °C
8 | inactive | inactive | O[C@@H](c1cc(C(F)(F)F)nc2c(C(F)(F)F)cccc12)[C@H]1CCCCN1 (relative stereo) | Active | 63 °C | Activity (Plasmodium berghei [12]): Active; Activity (Escherichia coli [11]): inactive
